Source: ChEMBL document CHEMBL5107948, “Activity-based protein profiling reveals deubiquitinase and aldehyde dehydrogenase targets of a cyanopyrrolidine probe” (RSC Med Chem, 2021)
Calls of active or inactive are those of the source. The calls are words filed in the database; no cut-off is given here.

Assays:
Assay type in all cases: cell-based
[1] = target: Ubiquitin carboxyl-terminal hydrolase isozyme L1 (Homo sapiens) (UniProt P09936); experiment: Binding affinity to UCHL1 in human HEK293 cells assessed as fold change at 130 nM incubated for 3 to 6 hrs by LFQ-chemical proteomics analysis; details: time 3-6 hrs
Chain of Ubiquitin carboxyl-terminal hydrolase isozyme L1 (Homo sapiens) (P09936 whole entry, looked up): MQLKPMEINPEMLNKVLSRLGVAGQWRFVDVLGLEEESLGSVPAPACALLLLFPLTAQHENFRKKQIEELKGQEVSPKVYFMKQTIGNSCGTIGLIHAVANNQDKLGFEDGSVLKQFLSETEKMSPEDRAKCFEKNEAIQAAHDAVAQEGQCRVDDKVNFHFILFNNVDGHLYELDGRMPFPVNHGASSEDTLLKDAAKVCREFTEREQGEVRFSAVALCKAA
Summary of the method: (§1)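 HEK293 cells exposed to alkyne ABP or DMSO for 3, 6 or 18 h, washed, lysed in PBS/1% Triton X-100/0.1% SDS. Lysates (400 µg, biological triplicates) CuAAC-ligated to AzRB (100 µM, CuSO4 1 mM, TCEP 1 mM, TBTA 100 µM, 1 h RT). NeutrAvidin enrichment, on-bead TCEP/CAA reduction-alkylation, overnight trypsin digest at 37 °C, LC-MS/MS label-free quantification. Two-sample t-test against DMSO (n=3, permutation FDR 0.01, S0=1).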

[2] = target: T1, Aldehyde dehydrogenase, mitochondrial (Homo sapiens) (UniProt P05091); experiment: Binding affinity to ALDH2 in human HEK293 cells assessed as fold change at 130 nM incubated for 3 to 6 hrs by LFQ-chemical proteomics analysis; details: time 3-6 hrs; summary of the method: as §1
T1 sequence (whole entry): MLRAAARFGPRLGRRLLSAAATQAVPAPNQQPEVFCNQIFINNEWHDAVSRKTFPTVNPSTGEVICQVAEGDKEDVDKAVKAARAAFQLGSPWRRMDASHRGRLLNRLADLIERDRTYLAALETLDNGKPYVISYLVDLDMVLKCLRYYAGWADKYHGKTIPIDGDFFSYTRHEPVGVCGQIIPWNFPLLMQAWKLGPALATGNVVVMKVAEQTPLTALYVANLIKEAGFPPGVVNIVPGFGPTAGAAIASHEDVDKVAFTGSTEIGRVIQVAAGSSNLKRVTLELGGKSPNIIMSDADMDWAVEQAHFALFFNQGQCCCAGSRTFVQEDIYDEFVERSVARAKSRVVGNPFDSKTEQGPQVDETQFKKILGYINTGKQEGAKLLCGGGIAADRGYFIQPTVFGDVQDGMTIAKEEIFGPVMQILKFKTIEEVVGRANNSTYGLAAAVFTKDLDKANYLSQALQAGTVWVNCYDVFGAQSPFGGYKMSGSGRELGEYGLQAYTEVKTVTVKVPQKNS

[3] = target: Ubiquitin carboxyl-terminal hydrolase isozyme L1 (Homo sapiens) (UniProt P09936); experiment: Binding affinity to UCHL1 in human HEK293 cells assessed as fold change at 30 nM incubated for 3 to 18 hrs by LFQ-chemical proteomics analysis; details: time 3-18 hrs; summary of the method: as §1
[4] = target: T2, Glutamine amidotransferase-like class 1 domain-containing protein 3, mitochondrial (Homo sapiens) (UniProt P0DPI2); experiment: Binding affinity to GATD3A in human HEK293 cells assessed as fold change at 30 nM incubated for 3 to 18 hrs by LFQ-chemical proteomics analysis; details: time 3-18 hrs; summary of the method: as §1
T2 sequence (whole entry): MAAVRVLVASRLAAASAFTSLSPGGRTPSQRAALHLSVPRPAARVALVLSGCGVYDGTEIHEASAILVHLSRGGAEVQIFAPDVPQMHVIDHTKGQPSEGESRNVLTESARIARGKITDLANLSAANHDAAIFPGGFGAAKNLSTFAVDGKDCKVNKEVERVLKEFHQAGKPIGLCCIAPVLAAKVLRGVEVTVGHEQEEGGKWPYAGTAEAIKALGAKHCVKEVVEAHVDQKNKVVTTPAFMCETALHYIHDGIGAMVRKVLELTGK

HEK293 = experiment: Binding affinity to ALDH in human HEK293 cells assessed as fold change at 30 nM incubated for 3 to 18 hrs by LFQ-chemical proteomics analysis; details: time 3-18 hrs; summary of the method: as §1
[5] = target: 4-trimethylaminobutyraldehyde dehydrogenase (Homo sapiens) (UniProt P49189); experiment: Inhibition of ALDH9A1 in human HEK293 cells at 130 to 2000 nM in presence of ABP MT16-205 by Competitive pulldown based immunoblotting analysis; details: dose 130-2000 nM, DDE = dose-dependent effect
Chain of 4-trimethylaminobutyraldehyde dehydrogenase (Homo sapiens) (P49189 whole entry): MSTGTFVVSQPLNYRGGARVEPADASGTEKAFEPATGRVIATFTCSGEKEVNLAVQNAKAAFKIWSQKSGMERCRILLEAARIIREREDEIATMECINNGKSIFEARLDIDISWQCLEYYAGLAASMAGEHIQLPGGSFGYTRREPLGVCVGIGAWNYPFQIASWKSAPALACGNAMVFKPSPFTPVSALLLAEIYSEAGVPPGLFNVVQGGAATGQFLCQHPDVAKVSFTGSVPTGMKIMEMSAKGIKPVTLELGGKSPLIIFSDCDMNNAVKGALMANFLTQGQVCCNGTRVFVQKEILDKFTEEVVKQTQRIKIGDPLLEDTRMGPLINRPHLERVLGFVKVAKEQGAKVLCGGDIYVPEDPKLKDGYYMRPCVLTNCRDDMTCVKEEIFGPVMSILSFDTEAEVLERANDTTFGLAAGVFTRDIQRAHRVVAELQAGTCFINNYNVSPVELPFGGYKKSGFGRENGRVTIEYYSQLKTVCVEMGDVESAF
Summary of the method: (§2)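 Lysates AzTB-clicked, streptavidin bead pulldown (2 h RT), boiled elution, SDS-PAGE. Target detected by immunoblot: 3% BSA/TBS-T block, primary antibody 1.5 h RT or overnight at 4 °C, HRP secondary, chemiluminescence.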

[6] = target: 4-trimethylaminobutyraldehyde dehydrogenase (Homo sapiens) (UniProt P49189); experiment: Inhibition of ALDH9A1 in human HEK293 cells at 250 nM in presence of ABP MT16-205 by Competitive pulldown based immunoblotting analysis; summary of the method: as §2
[7] = target: T1, Aldehyde dehydrogenase, mitochondrial (Homo sapiens); experiment: Binding affinity to ALDH2 in human HEK293 cells at 130 to 500 nM in presence of ABP MT16-205 by LFQ-NanoLC-MS/MS analysis; details: dose 130-500 nM, DDE = dose-dependent effect
Summary of the method: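 Competition format: HEK293 cells pre-treated 1 h with competitor or DMSO, then exposed to ABP MT16-205. Lysis in PBS/Triton/SDS buffer, AzRB click ligation, NeutrAvidin pulldown, on-bead TCEP/chloroacetamide treatment and overnight tryptic digestion. Label-free LC-MS/MS; two-sample t-test versus control (n=3, permutation FDR 0.01, S0=1).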

C#Cc1ccc(-c2cnc(NC(=O)[C@H]3CCN(C#N)C3)s2)cc1
fold change (FC) [1]: > 64
fold change (FC) [2]: > 64
fold change (FC) [3]: > 16
fold change (FC) [4]: > 16
fold change (FC) (HEK293): > 16

N#CN1CC[C@H](C(=O)Nc2ncc(-c3ccccc3)s2)C1
inhibition [5]: Dde
inhibition [6]: Active
Activity [7]: Dde
